The values below come from PubChem BioAssay AID504382 (The Scripps Research Institute Molecular Screening Center, 2011).

The whole screen tested about 2,500 compounds, of which about 460 (18%) were called active.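 Rule for the calls: active = mean activation above a cutoff of low control average plus 3 SD from the earlier screen (cut at about 12% in these data); inactive = the rest.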 These entries were drawn from the full list.

A short description of the experiment: compound fluorescence interference without thin filaments, confirmation, artefact control for cardiac RTF calcium sensitizer project, biochemical (AID 504382). The conditions noted are these: IANBD fluorescence interference counterscreen, buffer, EC20 Ca2+; at 7.2 µM; stronger effect = higher value; scaled: EC20 calcium 0, EC100 calcium 100. Summed up:
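Medium: MOPS buffer, 190 mM, with KCl, MgCl2, EGTA, NTA, DTT, pH 7.20; Dosing: one dose of 7.2 µM, 0.7% DMSO; Probe or stimulus: calcium at EC20 level, 0.472 mM final; Incubation: 15 min, 25 °C; Evaluation: compound fluorescence interference relative to control well signal range; Signal: fluorescence, 480/540 nm.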
(The purpose of a counterscreen is to sort out artefacts and off-target activity.)
Take `O=C1CSC(=S)N1c1ccc(O)cc1`: the fluorescence artifact activation was 0.03% (inactive).

As for `S=c1[nH]nc(-c2ccc(Cl)cc2)n1-c1ccc2c(c1)OCCO2`, the fluorescence artifact activation was 31.8% (active).

As to `CCCS(=O)(=O)N1CCC(C(=O)NCCCN2CCC(Cc3ccccc3)CC2)CC1`, the fluorescence artifact activation is 0.05% (inactive).

Regarding `CCN(CC)c1nc2ccccc2nc1C(C#N)C(=O)NCCc1ccccc1` (stereo not drawn), the fluorescence artifact activation was 164% (active).

On to `COc1ccc(-c2cc3ncc(-c4ccccc4)c(N)n3n2)cc1`, for which the fluorescence artifact activation was 1.7% (inactive).

`Cc1c(/C=N/O)c2ccccn2c1C=O`: the fluorescence artifact activation is 0.97% (inactive).

For `CN1CCc2c(sc3c2C(=O)NC(c2ccco2)N3)C1` (stereo not drawn), the fluorescence artifact activation is 0.18% (inactive).

For the molecule `CCc1cc[n+](-c2nc([O-])sc2C=O)cc1`, the fluorescence artifact activation is 2.36% (inactive).

For `CN(/N=C/c1ccc(O)cc1O)c1ncc(C(F)(F)F)cc1Cl`, the fluorescence artifact activation was 0.11% (inactive).

For the molecule `CN(C)c1ccc(/C=C(/C#N)C(=O)NCc2ccccc2)o1`, the fluorescence artifact activation is 2.9% (inactive).

As for `Nc1ccn([C@H]2C[C@H](O)[C@@H](CO)O2)c(=O)n1`, the fluorescence artifact activation was 0.1% (inactive).

As to `CCC1OC23CCCCC2C(C#N)(C(=N)O3)C1(C#N)C#N` (stereo not drawn), the fluorescence artifact activation is 0.21% (inactive).

Consider `O=C1/C(=C/c2cccc(F)c2)Oc2cc(O)ccc21`, for which the fluorescence artifact activation is -0.06% (inactive).

Turning to `CCN(CC)c1ccc(NC(=S)Nc2ccc(F)cc2)cc1`, the fluorescence artifact activation is 0.1% (inactive).

Regarding `Cc1cccc(Nc2c([N+](=O)[O-])c(=O)oc3ccccc23)c1`, the fluorescence artifact activation is 7.76% (inactive).

Turning to `CC(=O)Nc1sc2c(c1-c1nc3ccccc3s1)CN(C(C)C)CC2`, the fluorescence artifact activation is -0.08% (inactive).

Consider `COCCN1C(=O)/C(=C/c2ccc(N3CCCC3)cc2)SC1=S`, for which the fluorescence artifact activation is 0.34% (inactive).

On to `Cc1ccccc1N(CC(N)=O)S(C)(=O)=O`, for which the fluorescence artifact activation is -0.02% (inactive).

In the case of `Cn1c(=O)c2cc(NCc3ccccc3)nnc2n(C)c1=O`, the fluorescence artifact activation was 0.34% (inactive).

With `COC(=O)c1ccc(CS(=O)(=O)c2ccc(F)cc2)o1`, the fluorescence artifact activation was 0.08% (inactive).

As to `COc1ccc(Nc2cccc3ccccc23)cc1`, the fluorescence artifact activation is 53.2% (active).

For `Cc1ccc(-c2nc3sc(C#N)c(N)n3c(=O)c2C#N)cc1`, the fluorescence artifact activation was 0.13% (inactive).

For the molecule `O=c1c2ccccc2cnn1Cc1n[nH]c(=S)n1-c1ccccc1Cl`, the fluorescence artifact activation was 2.78% (inactive).

As to `CNc1ccc2c3c(cccc13)C(=O)N(C)C2=O`, the fluorescence artifact activation is 40.8% (active).

For the molecule `COc1cc(/C=C2/SC(=S)N(Cc3ccccc3)C2=O)cc(Cl)c1O`, the fluorescence artifact activation was 1800% (active).

For the molecule `COCCn1c(SCC#N)nnc1-c1ccc([N+](=O)[O-])cc1`, the fluorescence artifact activation was -0.11% (inactive).

Take `COc1ccc(C)cc1NC(=O)CC1COc2ccccc2O1` (stereo not drawn): the fluorescence artifact activation was 0.06% (inactive).

Consider `N#C/C(=C\N1CCN(Cc2ccc3c(c2)OCO3)CC1)c1nc2ccccc2s1`, for which the fluorescence artifact activation was 7.04% (inactive).

Regarding `C/C(=C\C=C(C#N)C#N)c1cc(C#N)c(N)o1`, the fluorescence artifact activation was 3.09% (inactive).

As for `Cc1nc(Cl)c2c(n1)NC1=C(O2)C(=O)CCC1`, the fluorescence artifact activation is 0.77% (inactive).

For the molecule `O=C(O)c1cc(-c2ccc(/C=C3/SC(=S)N(Cc4ccccc4)C3=O)o2)ccc1Cl`, the fluorescence artifact activation was 0.02% (inactive).

For the molecule `Cc1cc(S(=O)(=O)Cc2noc(-c3c(C)noc3C)n2)c(C)cc1Cl`, the fluorescence artifact activation was -0.02% (inactive).

For the molecule `Cn1nccc1NC(=O)Nc1cccc(Cl)c1Cl`, the fluorescence artifact activation was 13.5% (active).

For `COc1cc(OC)cc(C(=O)N(Cc2ccco2)c2c(N)n(Cc3ccccc3)c(=O)[nH]c2=O)c1`, the fluorescence artifact activation is 0.01% (inactive).

`Oc1[nH]c2ccccc2c1N=Nc1cccc(Cl)c1`: the fluorescence artifact activation is 0.77% (inactive).

Turning to `COc1ccc(NC(=O)Nc2cccnc2)c(OC)c1`, the fluorescence artifact activation is 0.16% (inactive).

For the molecule `Cc1cc2nc3c(=O)[nH]c(=S)[nH]c3nc2cc1NC(=O)C(F)(F)F`, the fluorescence artifact activation is 5.96% (inactive).

Take `O=C(CSC1CC(=O)N(c2ccc(C(=O)O)cc2)C1=O)Nc1ccc2ccccc2c1` (stereo not drawn): the fluorescence artifact activation is 0.06% (inactive).

On to `O=C(c1ccc(Cl)cc1)n1cnc2ccccc21`, for which the fluorescence artifact activation is 0.21% (inactive).

For `Cc1ccc(S(=O)(=O)Nc2ccccc2N(C)S(=O)(=O)c2ccc(C)cc2)cc1`, the fluorescence artifact activation was 2.27% (inactive).

As to `CN(C)c1ccc(C=C2SC(=S)NC2=O)cc1`, the fluorescence artifact activation was 0.13% (inactive).

For `C[C@H]1CCC(=O)N([C@H](CSc2ccc(Br)cc2)Cc2ccccc2)CC1`, the fluorescence artifact activation was 0.11% (inactive).

For `COc1ccc(NC(=O)CC2C(=O)N(Cc3ccco3)C(=S)N2C(C)C)cc1` (stereo not drawn), the fluorescence artifact activation is 23.2% (active).

As for `Cc1cc(NC(=O)CN2C(=O)[C@@H]3[C@H](C2=O)[C@@H]2C[C@H]3C(Br)C2Br)no1` (stereo partly drawn), the fluorescence artifact activation was 19.4% (active).

For the molecule `CCCOc1ccc(Cn2c(=O)oc3ccc(C)cc32)cc1OC`, the fluorescence artifact activation is 6.44% (inactive).

On to `CCOc1cccc2c1OC(c1cc(OC)c(OC)c(OC)c1)N1N=C(c3ccc(C)o3)CC21` (stereo not drawn), for which the fluorescence artifact activation was 0.15% (inactive).

Turning to `C=CCOc1ccc(CNc2ccc3[nH]c(=O)[nH]c3c2)cc1OCC`, the fluorescence artifact activation is 5.69% (inactive).

As for `O=C(N/N=C/c1cccc([N+](=O)[O-])c1)c1cnccn1`, the fluorescence artifact activation is -0.02% (inactive).

Turning to `COCc1cc(=O)[nH]c2cc(NC(=O)C(C)(C)CCl)c(C)cc12`, the fluorescence artifact activation is -0.05% (inactive).

`CCOC(=O)c1c(NC(=O)c2ccno2)c2cc([N+](=O)[O-])ccc2n1C`: the fluorescence artifact activation was 0% (inactive).

As to `Cc1ccccc1OCCC(=O)Nc1cc(S(=O)(=O)N2CCCCC2)ccc1N1CCN(C)CC1`, the fluorescence artifact activation was 4.83% (inactive).

For `COc1ccccc1NC(=O)/C=C/C(=O)O`, the fluorescence artifact activation is 0.29% (inactive).

Consider `COc1ccc(N2CCN(C(=O)c3ccc(OCC4CCCO4)cc3)CC2)cc1` (stereo not drawn), for which the fluorescence artifact activation was 23.9% (active).

Regarding `COC(=O)CNC(=O)COC(=O)c1cc(F)c(F)cc1Cl`, the fluorescence artifact activation is 0.55% (inactive).

Regarding `Cc1ccc(NS(=O)(=O)c2ccc(C(=O)N3CCN(c4ncccn4)CC3)cc2)cc1`, the fluorescence artifact activation was 0.15% (inactive).

In the case of `COC(=O)C1=C(CSc2nc3c(cc2C#N)CN(C)CC3)OC(N)=C(C#N)C1c1ccccc1F` (stereo not drawn), the fluorescence artifact activation is 3.38% (inactive).

Consider `CCOC(=O)c1[nH]cnc1C(=O)Nc1ccccn1`, for which the fluorescence artifact activation is 0.74% (inactive).

As to `CN1C(=O)NC(c2ccccc2[N+](=O)[O-])C2=C1CCCC2=O` (stereo not drawn), the fluorescence artifact activation was 0.1% (inactive).

In the case of `CN(C)/C=C1\C=C2C(=O)c3ccccc3N2C1=O`, the fluorescence artifact activation is 21% (active).

As to `CCOc1cc(C2C(C#N)=C(N)OC(C)=C2C(C)=O)cc(Br)c1O` (stereo not drawn), the fluorescence artifact activation was 37.6% (active).

For the molecule `CC(C)CC[C@@H](O)[C@](C)(O)C1CC[C@@]2(O)C3=CC(=O)[C@@H]4C[C@@H](O)[C@@H](O)C[C@]4(C)C3CC[C@]12C` (stereo partly drawn), the fluorescence artifact activation is 79.3% (active).

For the molecule `O=C1CC(/C=C/c2ccco2)=Nc2ccccc2N1`, the fluorescence artifact activation was 0.39% (inactive).

In the case of `CC(C)OC(=O)CC(=O)CSc1nc(-c2ccc(F)cc2)cc(-c2ccccc2)c1C#N`, the fluorescence artifact activation is 17.5% (active).
